# Assay outcomes deposited in PubChem BioAssay by several laboratories.
# H9c2 protect – protects H9c2 cardiomyocytes from peroxide injury; H2O2 injury protection, ATPLite, 2 h; protection from H2O2 cell death, % at 20 µM; actives 0.63% (n = 360,000);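 active means compounds giving at least 50% protection of heart cells from peroxide-induced death in the single-dose screen, raw or plate-pattern-corrected value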;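 further: 0% = DMSO wells with peroxide and 100% = DMSO wells without peroxide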
# Tb MetRS inh – Trypanosoma brucei MetRS inhibition; purified T. brucei MetRS, ATP depletion, Kinase-Glo luminescence; inhibition, % at 11.9 µM; actives 0.4% (n = 360,000); AID 624268;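 active means inhibition above a per-plate cutoff of the control wells' mean inhibition plus 3 SD, cut at about 5.5% in these data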;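 further: 0% = DMSO wells median and 100% = median of wells with control inhibitor compound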
#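 Material: parasite MetRS enzyme / Replication: singlicate, one well per compound / Signal: luminescence of leftover ATP / Schedule: 2 h aminoacylation at 25 °C after 15 min preincubation / Medium: HEPES-MgCl2-KCl buffer plus DTT, spermine, BSA, pyrophosphatase / Doses: 11.9 µM single point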
# PKA-R1A activ – activates the PKA-R1A holoenzyme complex; P00514+P68181; PKA-R1A dissociation, Cy5-IP20 fluorescence polarization; scaled: DMSO 0%, 113 µM cGMP 100%; activation, % at 11.4 µM; actives 0.083% (n = 340,000); AID 504707;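 active means percent activation above the mean of all tested compounds plus 3 SD, cut at about 19% in these data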;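 further: higher means more PKAc released from R1A so a rise in polarization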
# Rin1-Abl PPI inh – blocks binding of human Rin1 to Abl. TR-FRET Rin1/Abl binding, biochemical. inhibition, % at 7.35 µM. actives 0.4% (n = 360,000); in the data active means inhibition above about 5%, passing the limit was not always enough
# PKA-R2B act – activators of human PKA-R2B complex | actives 0.079% (n = 340,000) | activation, % at 11.4 µM | P22694+P31323 | PKA-R2B holoenzyme dissociation, Cy5-IP20 fluorescence polarization; R2B truncated from residue 108, S112A mutant; 0% DMSO only, 100% 113 µM cGMP;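 active means activation above a cutoff set at the mean over all compounds plus 3 SD, cut at about 18% in these data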;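 further: higher means more holoenzyme dissociation and a rise in polarization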
# Target sequence (P31323 whole entry, looked up, other chains not shown, the tested form may be a part): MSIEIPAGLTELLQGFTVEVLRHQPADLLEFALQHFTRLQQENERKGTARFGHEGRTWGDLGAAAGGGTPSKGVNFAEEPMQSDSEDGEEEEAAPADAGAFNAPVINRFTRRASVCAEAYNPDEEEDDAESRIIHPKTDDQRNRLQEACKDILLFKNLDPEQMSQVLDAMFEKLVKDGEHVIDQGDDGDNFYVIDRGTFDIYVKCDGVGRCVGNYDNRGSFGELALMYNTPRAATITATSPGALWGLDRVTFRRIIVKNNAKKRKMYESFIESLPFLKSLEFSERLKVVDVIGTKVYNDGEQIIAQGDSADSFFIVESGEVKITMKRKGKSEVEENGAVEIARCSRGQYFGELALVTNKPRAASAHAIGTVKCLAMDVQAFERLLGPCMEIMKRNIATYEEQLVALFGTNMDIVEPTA
# Tb MetRS conf – Trypanosoma brucei MetRS inhibition confirmed; shares compounds with Tb MetRS inh; T. brucei MetRS enzyme, luminescence (ATP depletion); inhibition, % at 11.9 µM; actives 93% (n = 1,400); in the data active means inhibition above about 7%
# Jurkat cytotox – kills Jurkat cells in T. brucei MetRS counterscreen; inhibition, % at 8.3 µM; shares compounds with Tb MetRS inh; actives 12% (n = 1,400); Jurkat cells viability, ATP luminescence; AID 624413; in the data active means inhibition above about 15%;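 further: 0% = vehicle and 100% = reference inhibitor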
# TbMetRS FP orth – inhibits T. brucei methionyl tRNA synthetase in orthogonal FP test. shares compounds with Tb MetRS inh. purified T. brucei MetRS, fluorescence polarization. inhibition, % at 11.9 µM. actives 44% (n = 1,400). AID 651607; in the data active means inhibition above about 17%;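 further: 0% = vehicle wells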
# Active calls of the source: *; / = no result given. A selection: hits, their analogues and other compounds. The true share with any hit is near 1.5%.
SMILES,H9c2 protect,Tb MetRS inh,PKA-R1A activ,Rin1-Abl PPI inh,PKA-R2B act,Tb MetRS conf,Jurkat cytotox,TbMetRS FP orth
CCC(C(=O)NCCCN1CCOCC1)n1c2ccccc2c2nc(=O)cc(C)n21 (stereo unspecified),4,-1,-2,-2,-12,/,/,/
CCOc1cc(/C=C2\SC(=S)N(NS(=O)(=O)c3ccc(C)cc3)C2=O)ccc1O,3,5.8*,2,-1,-5,11*,-4,32*
COC(=O)c1cccc(NC(=O)CCNC(=O)c2ccco2)c1,-2,-1,-1,3,-1,/,/,/
Cc1ccc(NC(=O)CS(=O)CC(=O)Nc2ccc3c(c2)OCO3)cc1Cl (stereo unspecified),5,9.8*,-5,2,-7,12*,-2,12
COc1ccc(NC(=O)CN(C)C(=O)CCSc2ccc(F)cc2)cc1,-3,8.7*,-6,2,-1,33*,-1,6
O=C(Nc1ccccc1C(=O)O)c1cc(S(=O)(=O)Nc2ccccc2)ccc1Cl,18,0,-2,-1,-2,/,/,/
CC(O)CNc1nc2ccccc2n1-c1ncnc2sc3c(c12)CCC3 (stereo unspecified),-22,9.3*,-6,5,-8,16*,4,6
COc1ccc(C(C(=O)NCc2ccccc2)N(Cc2ccco2)C(=O)c2snc(C(N)=O)c2N)cc1OC (stereo unspecified),49,-1,3,2,-6,/,/,/
Clc1ccc2nc(COc3ccccc3)[nH]c2c1,-9,12*,-8,-1,4,24*,51*,21*
COc1ccc(NC(=O)CN(C)C(=O)c2oc3c(ccc4ccccc43)c2C)cc1,-4,6.4*,1,4,-6,23*,-7,13
C=CCc1cccc(/C=C/c2cc(=O)c3ccccc3[nH]2)c1O,5,6.4*,-11,1,1,19*,15*,8
O=C(CNc1cccc2ccccc12)N/N=C/c1ccc[nH]1,-2,9.8*,-4,-1,-1,65*,64*,44*
O=C(CC(=O)Nc1ccc(F)cc1)Nc1ccc(F)cc1,-6,7.0*,5,0,9,18*,-8,6
Cc1cc(Cl)c(OCCCn2ccnc2)c(Br)c1,-8,0,-2,1,-20,/,/,/
O=C(Cn1c(CO)nc2ccccc21)Nc1cc(C(F)(F)F)ccc1N1CCOCC1,-4,14*,5,-2,-1,26*,-2,4
COc1ccc(NC(=O)CSc2nnc(NC(=O)c3ccc(S(=O)(=O)N4CCOCC4)cc3)s2)cc1,-7,0,10,-6,5,/,/,/
Cc1cc(C(=O)Nc2ccc(Cl)c(S(=O)(=O)N3CCOCC3)c2)c2ccccc2n1,10,0,-9,1,-3,/,/,/
Cc1ccc2nc(-c3cccc(NC(=O)c4ccco4)c3)[nH]c2c1,-5,6.0*,-5,1,1,9.1*,9,56*
COc1cc(/C=C2\SC(=S)N(NS(=O)(=O)c3ccc(C)cc3)C2=O)ccc1O,-2,5,-2,2,7,/,/,/
COCCNC(=O)C(c1ccncc1)N(Cc1ccccc1)C(=O)Cn1nnc2ccccc21 (stereo unspecified),-2,-1,12,0,0,/,/,/
O=C(OCCCc1cc2ccccc2c(=O)o1)N1CCOCC1,-3,1,-7,2,-9,/,/,/
Cn1nnnc1SCc1nc2ccccc2[nH]1,5,-1,-4,0,-1,/,/,/
NC(Cc1ccc(Cl)cc1)c1csc(NC(=O)Nc2ccccc2)n1 (stereo unspecified),-19,61*,/,-2,/,87*,12,85*
COc1ccc(S(=O)(=O)N2CCCCC2)cc1C(=O)N1CCCCCC1,0,0,2,1,-3,/,/,/
OC1(c2cccc(C(F)(F)F)c2)CCN(c2ncnc3c2[nH]c2ccccc23)CC1,-24,6.1*,-3,3,13,14*,16*,9
